Bioassay records: PubChem, several laboratories
The list is not random: actives were taken first. Their share in the collection is about 1.5%.
Runt-SMMHC FRET = inhibitors of RUNX1 Runt–CBFb-SMMHC binding, primary screen, biochemical, FRET, Cerulean-Runt, Venus-CBFb-SMMHC, uHTS | Runt-related transcription factor 1 (Homo sapiens) + Core-binding factor subunit beta … | 220,000 compounds, 0.74% hits | Cerulean-Runt/Venus-CBFb-SMMHC FRET ratio 530/480, 1 h | inhibition, % at 20 µM;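 active = mean inhibition across duplicate retests at 20 µM reaching about 50%, limit read from the data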;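 note: inhibitors lower the FRET ratio by blocking Runt binding to CBFb-SMMHC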
Target sequence (Q01196 whole entry, looked up): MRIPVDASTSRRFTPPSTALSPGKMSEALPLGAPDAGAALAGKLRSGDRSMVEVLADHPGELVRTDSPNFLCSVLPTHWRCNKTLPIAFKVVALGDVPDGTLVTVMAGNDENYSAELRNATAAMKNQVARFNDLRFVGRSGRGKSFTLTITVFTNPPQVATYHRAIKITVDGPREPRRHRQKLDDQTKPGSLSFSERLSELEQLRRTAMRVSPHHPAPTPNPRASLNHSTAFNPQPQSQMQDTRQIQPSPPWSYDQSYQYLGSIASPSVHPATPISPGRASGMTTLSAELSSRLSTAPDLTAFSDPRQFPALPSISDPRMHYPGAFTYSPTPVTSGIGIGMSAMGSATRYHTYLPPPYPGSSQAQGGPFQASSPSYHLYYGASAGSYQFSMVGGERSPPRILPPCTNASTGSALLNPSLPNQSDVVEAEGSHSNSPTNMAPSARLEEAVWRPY
Target sequence (Q13951 whole entry, looked up): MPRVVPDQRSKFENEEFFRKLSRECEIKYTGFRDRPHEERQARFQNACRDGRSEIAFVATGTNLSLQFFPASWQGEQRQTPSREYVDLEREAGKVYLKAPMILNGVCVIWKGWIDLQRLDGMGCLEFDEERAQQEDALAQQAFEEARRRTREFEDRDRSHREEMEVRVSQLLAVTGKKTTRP
Hck Nef HTS = inhibitors of Nef-activated human Hck kinase, primary screen, biochemical, Z-Lyte FRET, 384-well, Hck-YEEI; Tyrosine-protein kinase HCK (Homo sapiens), P08631; Recombinant Hck-YEEI plus Nef, Z-Lyte FRET kinase assay; inhibition, % at 20 µM; 220,000 compounds, 0.68% hits;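 active = Hck-Nef kinase inhibition above about 50%, limit read from the data; inactive = inhibition below that limit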
RanGTP-Impb inh = inhibitors of RanGTP-importin-beta interaction, primary screen, biochemical, FRET, CFP-Ran, YFP-importin-beta, homogeneous. cell-free CFP-Ran/YFP-importin-beta FRET ratio. inhibition, % (test concentration not listed). 300,000 compounds, 1.1% hits;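 active = more than half of the replicate wells show a fall in the fluorescence ratio signal beyond about 16%, limit read from the data, passing the limit was not always enough; inconclusive = exactly half of the replicate wells pass the set limit; inactive = fewer than half of replicates pass the limit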
CaV13 ICDI inh = Primary screen for inhibitors of IQ motif and Ca2+-dependent inactivation inhibitor domain binding in CACNA1D, Förster resonance energy transfer in living cells, …; HEK cells, CFP/YFP FRET ICDI-IQ, plate reader, 10 min; percent FRET-ratio fall versus neutral wells; inhibition, % at 12.3 µM; 340,000 compounds, 0.098% hits; AID 743397;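 active = mean replicate inhibition of at least 30% and at least 1% of replicates passing that level; inconclusive = only one of the two criteria is met; inactive = neither criterion is met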
Runt-CBFb FRET = inhibitors of RUNX1 Runt–CBFb binding, primary screen, biochemical, FRET, Cerulean-Runt, Venus-CBFb, uHTS; 220,000 compounds, 0.46% hits; inhibition, % at 20 µM; Runt-related transcription factor 1 (Homo sapiens) + Core-binding factor subunit beta …; Cerulean-Runt/Venus-CBFb FRET ratio 530/480, 1 h;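 active = inhibition over about 50% at 20 µM in the single-dose screen, limit read from the data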
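Buffer or medium: Tris pH 7.5 buffer with BSA. Assay system: Cerulean-labeled Runt domain protein. Amount: each fluorescent fusion protein 100 nM. Read-out basis: loss of energy transfer signal. Incubation: 1 h compound exposure, room temperature. Probe or stimulus: Venus-CBFb binding partner, 100 nM. Detection: FRET, excitation 422 nm, emission at 530 and 480 nm.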
Hits are given with their value; 0 = inactive; ? = inconclusive; - = no result given; + = active, no number.

SMILES	Runt-SMMHC FRET	Hck Nef HTS	RanGTP-Impb inh	CaV13 ICDI inh	Runt-CBFb FRET
CCCCC(Sc1nc(N)c(NC(=O)c2ccc(OC)cc2)c(=O)[nH]1)C(=O)O (centres undefined)	0	0	0	0	0
CCOC(=O)N1CCN(c2ccccc2OC)CC1	0	0	0	0	0
COc1ccc(Cl)cc1NS(=O)(=O)c1c(C)[nH]c(C)c1C(=O)N1CCCCC1	-	-	0	0	-
COC(=O)c1c(NC(=O)CN2C(=O)C(=O)N(CC(C)C)C2=O)sc(C)c1C	-	-	?	0	-
COC(=O)c1ccc2nc(NC(=O)C3CCCCC3)sc2c1	0	0	0	0	0
O=c1oc2cc(O)ccc2c2ccccc12	0	0	0	0	0
O=c1[nH]c(Nc2ccccc2Cl)cc2ccccc12	-	-	39	+	-
COC(=O)[C@H]1[C@H]2C[C@H]3c4[nH]c5ccccc5c4CCN3C[C@H]2CC[C@@H]1O	-	-	42.9	0	-
CCOC(=O)c1c(NC(=S)Nc2ccccc2)sc2c1CCN(CCc1ccccc1)C2	0	0	-	-	94
O=S(=O)(Nc1nnc(C2CCCCC2)s1)c1ccc(F)cc1	-	-	0	0	-
N#C/C(=C\c1cn(Cc2ccccc2)c2ccccc12)C(=O)NCc1ccco1	0	0	0	0	0
CCn1c(=O)cc(OCC(=O)N2CCCC2)c2ccccc21	0	0	0	0	0
O=C1NC(=S)S/C1=C\c1coc2ccc(O)cc2c1=O	0	53.2	0	0	0
Cc1ccsc1CN(C)C(=O)c1ccc(Oc2ccccc2)cc1	-	-	0	0	-
CCCCC(=O)Nc1cccc(NC(=O)c2ccc(Br)o2)c1	0	0	38.0	0	0
CC(=Nc1cccc(C)c1)c1sc2ccccc2c1O	67.6	0	25.8	-	0
CCCCn1c(=NC(C)=O)c(C#N)cc2c(=O)n3cccc(C)c3nc21	-	-	85	0	-
COc1cc(C)c(C)cc1S(=O)(=O)NC1CC(C)(C)NC(C)(C)C1	-	-	0	0	-
CCNC(=O)CSc1nc2ccccc2c(=O)n1CCCOC(C)C	0	0	0	0	0
O=[N+]([O-])c1ccc(N=Cc2sc3ccccc3c2O)cc1	104.9	0	37.1	0	0
CCN(C[C@H]1N[C@@](CC)(C(=O)OC)[C@H]2C(=O)N(C)C(=O)[C@@H]12)S(=O)(=O)c1ccc(OC)cc1	-	-	-	0	-
CCc1ccc(N2CC(C(=O)N3CCN(c4ccc([N+](=O)[O-])cc4)CC3)CC2=O)cc1 (centres undefined)	-	-	-	0	-
CN1CCc2c(sc(NC(=O)c3ccc(C(=O)c4ccccc4)cc3)c2C(N)=O)C1	-	-	0	0	-
CCN1CCc2c(sc(NC(=O)c3ccc4ccccc4c3)c2C(N)=O)C1	-	-	-	0	-
N#C/C(=C\c1c(N2CCCCC2)nc2ccccn2c1=O)C(=O)NC1CCS(=O)(=O)C1 (centres undefined)	81	0	80	0	0
SMILES	Runt-SMMHC FRET	Hck Nef HTS	RanGTP-Impb inh	CaV13 ICDI inh	Runt-CBFb FRET
CCOC(=O)C1=C(O)/C(=C/c2ccc(C)o2)SC1=NC(=O)c1ccccc1C	-	55	-	-	-
O=C1NC(Cc2ccccc2)c2nc3ccc(Cl)cc3c(=O)n2-c2ncccc21 (centres undefined)	-	-	-	0	-
COc1cc(-c2nc3cnccn3c2NC(C)(C)CC(C)(C)C)ccc1O	-	-	0	0	-
COc1cc2nc3c4ccccc4n(CC#N)c3nc2cc1OC	51	0	0	0	0
CN1CCc2c(sc(NC(=O)CS(=O)(=O)c3ccccc3)c2C(N)=O)C1	-	-	138.6	0	-
CCN(CC(=O)Nc1c(F)cccc1F)C(=O)C1CCN(S(=O)(=O)c2ccc(C)c(C)c2)CC1	-	-	0	0	-
COc1cc(C2Nc3ccccc3NC3=C2C(=O)CC(c2ccc(OC)c(OC)c2)C3)ccc1O (centres undefined)	56	0	0	0	0
Cc1cc(=O)oc2cc(OCC(=O)Nc3ccc(N4CCC(C)CC4)cc3)ccc12	-	-	0	0	-
O=C1NC(=S)S/C1=C\c1coc2ccccc2c1=O	0	88.1	0	0	0
CCC(CO)[n+]1c(C)cc(/C=C2\Sc3ccccc3N2Cc2ccccc2)cc1C (centres undefined)	63.8	0	-	0	0
O=[N+]([O-])c1cccc(N=Cc2ccccc2)c1	-	-	-	0	-
N#CC(C(=O)NCCc1ccccc1)c1nc2ccccc2nc1N1CCOCC1 (centres undefined)	0	0	?	-	0
Cc1cc(C)c2cc(C#N)c(N3CCCN(C(=S)NCCCN(C)C)CC3)nc2c1	-	-	35	0	-
CCN(CC)c1ccc2cc(C#N)c(=O)oc2c1	92.3	0	115.2	+	81.8
COc1cc(/C=C2\SC(N)=NC2=O)ccc1OCC(=O)Nc1ccc(C)cc1	0	92.6	0	0	0
Cc1ccc2cc(C#N)c(N3CCCN(C(=O)c4cnccn4)CC3)nc2c1	-	-	0	0	-
CCCn1nc(NC(=O)c2ccco2)c2cc3ccccc3nc21	0	0	45.9	0	0
COc1ccccc1CCNC(=O)c1cc(-c2ccncc2)nc2ccc(Br)cc12	0	51	0	0	0
Cc1cc(NCc2ccco2)nc2cc(O)ccc12	76.4	0	30.3	0	0
COc1ccc(C(=O)COC(=O)CCCC(=O)NC2CCCCC2)cc1	-	-	0	0	-
COc1ccc(C)cc1S(=O)(=O)Nc1ccncc1	0	0	13.9	0	0
Cc1ccc(CN(C)C(=O)C2CCC(=O)N(CC3CCCCC3)C2)o1 (centres undefined)	-	-	0	0	-
CN(CC(=O)Nc1c(Cl)cccc1Cl)C(=O)c1cc(S(=O)(=O)N(C)C)ccc1N1CCCC1	-	-	?	0	-
CCOc1ccc(NC(=S)NNC(=S)Nc2cccc(C(F)(F)F)c2)cc1	0	0	22	0	0
Clc1ccc(-c2ccnc(-n3cccc3)n2)s1	68	0	0	0	0
SMILES	Runt-SMMHC FRET	Hck Nef HTS	RanGTP-Impb inh	CaV13 ICDI inh	Runt-CBFb FRET
CCN(CC)c1nc2ccccc2nc1C(C#N)C(=O)NCCCOC (centres undefined)	61.3	0	-	0	67.0
CCC(Sc1nc(N)c(NC(=O)c2ccc(OC)cc2)c(=O)[nH]1)C(=O)O (centres undefined)	0	0	0	66.7	0
CN1CCN(C(=O)/C(=C/c2ccccc2F)NC(=O)c2ccccc2)CC1	-	-	0	0	-
O=C1NCCC/C1=N\Nc1ccc(Br)cc1	0	0	0	0	0
Cc1ccc2nc3c(cc(C#N)c(=N)n3Cc3cccnc3)c(=O)n2c1	-	0	94	-	-
CCn1c(=O)cc(OCC(=O)N2CCN(c3cccc(C(F)(F)F)c3)CC2)c2ccccc21	0	0	30.0	0	0
O=[N+]([O-])c1ccc(Cl)c(NC(=S)N2CCCC2)c1	-	-	0	0	-
CCn1c2ccccc2c2nc3cc(OC)c(OC)cc3nc21	0	0	89	0	0
